According to ChEMBL document CHEMBL2346548, “Design, synthesis, and structure-activity relationship studies of tryptanthrins as antitubercular agents” (J Nat Prod, 2013):
Values after ≈ are worked out from the molar mass of the structure shown.

Experiments:
[1] = Cmax in C57BL/6 mouse at 40 mg/kg, po formulated in 20% DMSODMSO, 20% PEG400, 60% (30% HP-beta-CD in water); format: ADME, organism-based; parameters: dose 40 mg/kg, route oral; settings: in vivo
How it was run: (§1)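 Female C57BL/6 mice, single 40 mg/kg oral gavage; three mice per time point; plasma at 30 min to 24 h, LC-MS; noncompartmental parameters reported as means.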

[2] = test system: Mycobacterium tuberculosis; assay: Antitubercular activity against Mycobacterium tuberculosis Erdman ATCC 35801 infected in C57BL/6 mouse assessed as viable bacterial load in spleen at 200 mg/kg/day through gavage 5 days per week for 4 weeks starting on 10th day post-infection (reference value: 4.79 +/- 0.21 log10CFU/spleen); format: functional
[3] = Solubility in simulated intestinal fluid at pH 7.6 by HPLC method; format: physicochemical
How it was run: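 Simulated intestinal fluid medium; each analogue 200 μM final in 2% DMSO, shaken 24 h at room temperature, then HPLC with photodiode array read at 230 nm; duplicate, means given.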

CYP3A4 = CYP3A4 (Homo sapiens, UniProt P08684); assay: Inhibition of human recombinant CYP3A4 at 10 uM incubated for 30 mins at 37 degC using 7-benzyloxy-4-(trifluoromethyl)coumarin substrate; format: ADME; settings: recombinant CYP3A4, probe 7-benzyloxy-4-(trifluoromethyl)coumarin
CYP3A4, sequence (P08684 whole entry): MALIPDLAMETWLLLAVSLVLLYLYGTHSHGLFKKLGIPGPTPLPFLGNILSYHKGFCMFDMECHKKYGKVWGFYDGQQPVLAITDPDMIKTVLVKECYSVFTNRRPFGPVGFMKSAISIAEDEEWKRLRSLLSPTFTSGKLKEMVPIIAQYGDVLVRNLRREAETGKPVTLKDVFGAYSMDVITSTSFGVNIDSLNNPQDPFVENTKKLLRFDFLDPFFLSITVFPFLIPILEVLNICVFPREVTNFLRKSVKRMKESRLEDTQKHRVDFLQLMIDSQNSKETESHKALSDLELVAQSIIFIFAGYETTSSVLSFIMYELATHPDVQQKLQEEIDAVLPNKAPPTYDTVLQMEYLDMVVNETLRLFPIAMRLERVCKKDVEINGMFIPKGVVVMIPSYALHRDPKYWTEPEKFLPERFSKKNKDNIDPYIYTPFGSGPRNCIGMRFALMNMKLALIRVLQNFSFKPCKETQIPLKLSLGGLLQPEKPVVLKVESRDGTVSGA

[4] = test system: Mycobacterium tuberculosis; assay: Antitubercular activity against Mycobacterium tuberculosis Erdman ATCC 35801 infected in C57BL/6 mouse assessed as viable bacterial load in lung at 200 mg/kg twice daily through gavage 5 days per week for 4 weeks starting on 10th day post-infection (reference value: 6.49 +/- 0.10 log10CFU/lung); format: functional
[5] = test system: Mycobacterium tuberculosis; assay: Antitubercular activity against Mycobacterium tuberculosis H37Rv incubated at 37 degC for 14 days in presence of 40% human serum by microplate alamar blue assay; format: functional; settings: 336 h
How it was run: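 This is the MABA run in 7H9 broth containing 40% human serum. Compounds were 2-fold serially diluted, and wells were inoculated with H37Rv at 2 × 10⁵ CFU/mL. Incubation was at 37 °C for 14 days, then Alamar Blue was added. MIC was the lowest concentration preventing the blue-to-pink colour change.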

[6] = test system: Mycobacterium tuberculosis; assay: Antitubercular activity against Mycobacterium tuberculosis Erdman ATCC 35801 infected in C57BL/6 mouse assessed as viable bacterial load in spleen at 200 mg/kg twice daily through gavage 5 days per week for 4 weeks starting on 10th day post-infection (reference value: 4.79 +/- 0.21 log10CFU/spleen); format: functional
[7] = Permeability across apical to basolateral side in human Caco2 cells incubated for 1 hr at 37 degC by HPLC-MS/MS method; format: ADME, cell-based; settings: Caco-2
How it was run: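 TC7 (Caco-2 subclone) monolayer; 10 μM compound in 1% DMSO in HBSS-MES pH 6.5 on apical donor side, basolateral receiver pH 7.4; shaken 1 h at 37 °C; receiver sampled, HPLC-MS/MS; duplicate means.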

[8] = AUC (0 to infinity) in Sprague-Dawley rat at 5 mg/kg, iv; format: ADME, organism-based; parameters: time infinity, dose 5 mg/kg, route intravenous; settings: plasma
[9] = Protein binding in human plasma at 10 uM incubated for 8 hrs at 37 degC by equilibrium dialysis method; format: ADME, cell-free; settings: read-out: PPB (converted)
How it was run: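 Equilibrium dialysis: 10 μM compound in 1% DMSO in human plasma vs 0.05 M phosphate buffer pH 7.5 across 12–14 K cutoff membrane, at least 8 h at 37 °C; HPLC-photodiode detection at 230 nm; duplicate means.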

[10] = test system: Mycobacterium tuberculosis; assay: Antitubercular activity against Mycobacterium tuberculosis H37Rv incubated at 37 degC for 7 days by microplate alamar blue assay; format: functional; settings: Mycobacterium tuberculosis, H37Rv, 168 h
How it was run: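 Mtb H37Rv was grown in 7H9 broth with glycerol, Casitone, 10% OADC and 0.05% Tween 80 to OD600 0.4. Compounds were 2-fold serially diluted from DMSO stocks in 7H9, and wells were inoculated at 2 × 10⁵ CFU/mL. After 7 days at 37 °C, Alamar Blue was added and read after a further 24 h. MIC was the lowest concentration preventing the blue-to-pink change.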

[11] = Cmax in C57BL/6 mouse at 40 mg/kg, po formulated in 0.1% SLS; format: ADME, organism-based; parameters: dose 40 mg/kg, route oral; settings: in vivo; how it was run: as §1
[12] = Solubility in simulated gastric fluid at pH 1.5 by HPLC method; format: physicochemical
How it was run: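 Compound at 200 μM final in 2% DMSO in simulated gastric fluid, shaken 24 h at room temperature; HPLC-photodiode array detection at 230 nm; duplicate means.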

CYP2C9 = CYP2C9 (Homo sapiens, UniProt P11712); assay: Inhibition of human recombinant CYP2C9 at 10 uM incubated for 80 mins at 37 degC using 7-methoxy-4-trifluoromethylcoumarin substrate; format: ADME; settings: recombinant CYP2C9, probe 7-methoxy-4-trifluoromethylcoumarin
CYP2C9, sequence (P11712 whole entry): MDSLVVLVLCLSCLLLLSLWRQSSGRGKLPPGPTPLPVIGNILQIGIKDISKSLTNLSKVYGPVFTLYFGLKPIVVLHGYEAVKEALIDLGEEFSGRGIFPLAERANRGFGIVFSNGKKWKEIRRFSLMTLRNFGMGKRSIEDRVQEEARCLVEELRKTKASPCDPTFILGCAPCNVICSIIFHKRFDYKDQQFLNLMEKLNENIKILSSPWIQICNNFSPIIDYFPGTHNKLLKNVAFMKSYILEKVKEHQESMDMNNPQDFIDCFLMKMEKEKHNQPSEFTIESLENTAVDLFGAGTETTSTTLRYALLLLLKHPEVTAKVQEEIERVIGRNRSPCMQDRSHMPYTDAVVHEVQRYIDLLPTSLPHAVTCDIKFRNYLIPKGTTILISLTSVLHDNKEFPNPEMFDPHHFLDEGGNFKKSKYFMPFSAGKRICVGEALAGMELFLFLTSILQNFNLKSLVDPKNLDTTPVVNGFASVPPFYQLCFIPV

[13] = Tmax in Sprague-Dawley rat at 20 mg/kg, po; format: ADME, organism-based; parameters: dose 20 mg/kg, route oral; settings: in vivo
[14] = Volume of distribution in Sprague-Dawley rat at 5 mg/kg, iv; format: ADME, organism-based; parameters: dose 5 mg/kg, route intravenous; settings: in vivo
How it was run: (§2)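 Male Sprague-Dawley rats (n = 3), single 5 mg/kg iv dose as solution in PEG300/DMSO 50:50; plasma sampled 0.083–24 h, LC-MS bioanalysis; noncompartmental analysis, means.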

[15] = Tmax in C57BL/6 mouse at 40 mg/kg, po formulated in 20% DMSODMSO, 20% PEG400, 60% (30% HP-beta-CD in water); format: ADME, organism-based; parameters: dose 40 mg/kg, route oral; settings: in vivo; how it was run: as §1
[16] = AUC (0 to infinity) in Sprague-Dawley rat at 20 mg/kg, po; format: ADME, organism-based; parameters: time infinity, dose 20 mg/kg, route oral; settings: plasma
[17] = Elimination half life in Sprague-Dawley rat at 5 mg/kg, iv; format: ADME, organism-based; parameters: dose 5 mg/kg, route intravenous; settings: in vivo, read-out: beta t1/2 (converted); how it was run: as §2
[18] = Half life in C57BL/6 mouse at 40 mg/kg, po formulated in 0.1% SLS; format: ADME, organism-based; parameters: dose 40 mg/kg, route oral; settings: in vivo; how it was run: as §1
[19] = AUC (0 to infinity) in C57BL/6 mouse at 40 mg/kg, po formulated in 20% DMSODMSO, 20% PEG400, 60% (30% HP-beta-CD in water); format: ADME, organism-based; parameters: dose 40 mg/kg, route oral, time infinity; settings: plasma
Salmonella typhimurium [20] = assay: Toxicity in Salmonella typhimurium TA100 assessed as compound level per well causing cytotoxicity at 0.25 to 240 ug/well in absence of rat liver S9 fraction; format: organism-based; settings: salmonella enterica subsp. enterica serovar typhimurium
How it was run: (§3)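 MicroAmes: strains preincubated with or without Aroclor-induced rat liver S9, duplicate wells, six concentrations 0.25–250 μg equivalents/well; DMSO vehicle, 4-nitroquinoline-N-oxide (−S9) and 2-aminoanthracene (+S9) positive controls; revertant colonies counted; cytotoxicity noted as reduced revertants or background lawn; precipitation recorded.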

Salmonella typhimurium [21] = assay: Mutagenicity in Salmonella typhimurium TA100 assessed as mean revertant colonies at 0.25 to 240 ug/well in absence of rat liver S9 fraction; format: toxicity, organism-based; settings: salmonella enterica subsp. enterica serovar typhimurium; how it was run: as §3
[22] = AUC (0 to infinity) in C57BL/6 mouse at 40 mg/kg, po formulated in 0.1% SLS; format: ADME, organism-based; parameters: time infinity, dose 40 mg/kg, route oral; settings: plasma
[23] = Distribution coefficient, log D of the compound between n-octanol and PBS buffer at pH 7.4 incubated for 1 hr by shake flask method; format: physicochemical
How it was run: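 Partition between n-octanol and PBS pH 7.4 after 1 h shaking at room temperature; phases analysed by HPLC with photodiode detection; logD = log10 of organic/aqueous amount.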

Salmonella typhimurium [24] = assay: Mutagenicity in Salmonella typhimurium TA98 assessed as mean revertant colonies at 0.25 to 240 ug/well in presence of rat liver S9 fraction; format: toxicity, organism-based; settings: salmonella enterica subsp. enterica serovar typhimurium; how it was run: as §3

Structure (SMILES): O=C1C2=Nc3ccccc3CN2c2ccc(Cl)cc21
- Cmax [1]: 371 ng/mL
- log10cfu [2]: 4.85
- solubility [3]: 19.3 µM (≈ 5.19 µg/mL)
- inhibition at 0.5 h, 10 µM (CYP3A4): 1%
- log10cfu [4]: 6.64
- MIC [5]: 0.125 µg/mL
- log10cfu [6]: 4.89
- Papp A→B at 1 h [7]: 60.8 ×10⁻⁶ cm/s
- AUC(0-inf) [8]: 930 ng·h/mL
- fraction unbound at 8 h, 10 µM [9]: 0.013
- MIC [10]: 0.125 µg/mL (≈ 0.465 µM)
- Cmax [11]: 197 ng/mL
- solubility [12]: 79.2 µM (≈ 21.3 µg/mL)
- inhibition at 80 min, 10 µM (CYP2C9): 27%
- Tmax [13]: 2 h
- Vd [14]: 11.7 L/kg
- Tmax [15]: 1.5 h
- AUC(0-inf) [16]: 300 ng·h/mL
- half-life [17]: 1.42 h
- half-life [18]: 3.08 h
- AUC(0-inf) [19]: 968 ng·h/mL
- Activity (Salmonella typhimurium [20]): >= 2.5 ug
- Activity (Salmonella typhimurium [21]): Non-toxic
- AUC(0-inf) [22]: 1400 ng·h/mL
- logD at 1 h [23]: 3.37
- Activity (Salmonella typhimurium [24]): Non-toxic
